# Assay outcomes from PubChem BioAssay.
# DENV2 CPE – inhibitors of DENV2 cytopathic effect | CPE inhibition, % at 9.99 µM | 350,000 tested, 1.7% active | DENV2-infected cells, cytopathic effect rescue, plate reader; in the data active means CPE inhibition above about 20%, passing the limit was not always enough; inconclusive means no clear call, values can overlap the other calls; tested in BHK-21 cells;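 further: 0% = median of neutral control wells and 100% = median of positive control wells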
# miR122 inh – miR-122 inhibition in Huh7 cells; activation (reporter increase), % at 12.5 µM; 340,000 tested, 0.3% active; Huh7 miR-122 Renilla luciferase sensor, 48 h; neutral wells = 0, positive control = 100;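 active means mean replicate activation score at least 90 and every replicate individually at or above 90; inconclusive means only one of the two criteria met; inactive means neither criterion met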;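 further: higher luciferase means less miR-122 activity so hits act as miR-122 inhibitors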
# E-selectin induc – E-selectin induction on HUVECs; HUVEC E-selectin immunofluorescence imaging; normalized: neutral wells 0, TNF-alpha wells 100; activation, % at 7.58 µM; 260,000 tested, 0.37% active; AID 686992;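 active means mean E-selectin-positive cell signal at least 10% of the positive control, reached in at least 60% of replicates, without over 20% cell loss; inconclusive means no rule given, readout overlaps actives, possibly toxicity-flagged; inactive means the rest, including those meeting only one limit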
# Target sequence (P16581 whole entry, looked up): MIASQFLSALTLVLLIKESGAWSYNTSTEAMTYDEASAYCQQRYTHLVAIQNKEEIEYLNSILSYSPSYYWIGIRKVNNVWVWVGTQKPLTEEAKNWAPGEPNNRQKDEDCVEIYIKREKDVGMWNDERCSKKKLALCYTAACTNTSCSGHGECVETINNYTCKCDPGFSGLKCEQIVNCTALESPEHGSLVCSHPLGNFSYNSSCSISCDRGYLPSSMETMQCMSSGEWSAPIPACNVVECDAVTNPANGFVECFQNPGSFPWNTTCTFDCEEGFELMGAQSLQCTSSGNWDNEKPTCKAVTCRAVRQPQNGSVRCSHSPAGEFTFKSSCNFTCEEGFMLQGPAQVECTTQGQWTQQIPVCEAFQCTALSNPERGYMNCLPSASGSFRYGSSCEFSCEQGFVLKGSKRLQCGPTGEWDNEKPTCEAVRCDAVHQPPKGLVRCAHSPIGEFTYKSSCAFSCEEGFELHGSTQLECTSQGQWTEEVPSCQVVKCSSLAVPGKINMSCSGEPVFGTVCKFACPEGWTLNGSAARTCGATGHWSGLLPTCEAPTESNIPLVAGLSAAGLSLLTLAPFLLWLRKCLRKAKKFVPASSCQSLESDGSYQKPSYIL
#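 assay system = HUVEC, human umbilical vein endothelial cells | input = 3,000 HUVEC seeded per well | medium = EGM-2 growth medium on 0.1% gelatin-coated wells | dosing = one compound dose added by pin transfer | signal = immunofluorescence imaging | read-out basis = % PE-positive cells | control set = TNF-alpha, DMSO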
# Cneo AK release – Cryptococcus neoformans lysis via adenylate kinase release; C. neoformans lysis, adenylate kinase release luminescence, 4 h; normalised: neutral wells 0, clomiphene wells 100; 360,000 tested, 0.2% active; lysis activity, % at 15 µM;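 active means mean lysis activity across replicates of at least 80%, whatever share of replicates individually reach that level; inactive means mean lysis activity below 80%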
#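 Test system: log-phase Cryptococcus neoformans yeast cells. Input: 5 × 10^6 yeast cells/mL. Medium: fresh YPD growth medium. Doses: single dose. Incubation: static 4 h at 37 °C with compound, 1 h detection. Measured by: luminescent adenylate kinase detection reagent. Read-out: signal increase indicating cell lysis. Benchmarks: Clomiphene.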
# Ecoli rRNA inh – inhibitors of bacterial rRNA selective over humanized ribosomes | 350,000 tested, 1.6% active | GFP signal change (wild-type ribosome), % (concentration not given with the values) | E. coli WT GFP vs humanized-ribosome RFP mutants, fluorescence, 24 h; hits give low values; DMSO median 0, no signal -100;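 active means significant combined selectivity score with lowered wild-type GFP, culture density cut under 30%, mutant RFP and density less affected; inactive means any of these conditions unmet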
# Starred values were filed as active, the others as inactive; u = inconclusive; x = not tested or not shown; [ ] = remark or other dose. Most compounds without a hit are left out; they make up all but 3.1% or so of the library.
SMILES,DENV2 CPE,miR122 inh,E-selectin induc,Cneo AK release,Ecoli rRNA inh
CC(C)NC(=O)Nc1ccc2c(c1)C(=O)N([C@H](C)CO)C[C@H](C)[C@H](CN(C)Cc1ccccc1)O2,4,-3[16.7 µM],0,4,3
C/C(CC1CC(COCC(C)C)OC1=O)=N\NC(N)=S (stereo not drawn),91*,x,x,x,15
C[C@H]1CN([C@@H](C)CO)S(=O)(=O)c2ccc(C3=CCCCC3)cc2O[C@@H]1CN(C)S(=O)(=O)c1cn(C)cn1,x,-12[16.7 µM],0,x,-3
O=C1c2ccc([N+](=O)[O-])cc2C(=O)N1Cc1cccnc1,90*,-6,0,-1,6
COc1ccc(-c2cc(N)n(S(=O)(=O)c3ccc(C)cc3)n2)c(OC)c1,22*,1,1,2,2
O=C(C[C@@H]1CC[C@H]2[C@@H](COC[C@H](O)CN2C(=O)Nc2cccc(Cl)c2)O1)NCc1ccccc1F,6,14[16.7 µM],0,-5,-60
O=C(c1ccccc1)N1CC[C@@H]2[C@H]1c1cc(-c3ccc(F)cc3)ccc1N[C@@H]2CO,29*,12[16.7 µM],1,52,-6
COc1ccc(S(=O)(=O)Nc2ccc3c(c2)C(=O)N([C@H](C)CO)C[C@H](C)[C@H](CN(C)C(=O)c2ccccc2)OCCCC[C@H](C)O3)cc1,-2,-2[16.7 µM],0,-1,0
O=C(N[C@@H]1C=C[C@@H](CC(=O)N2CCCCC2)O[C@@H]1CO)c1cccc(F)c1,3,x,0,-1,3
Cc1cc(=O)oc2c3c(cc(OCC(=O)N[C@@H](Cc4ccccc4)C(=O)O)c12)OC(C)(C)CC3,-5,4,x,0,-31*
O=C1[C@H](Cc2ccccc2)CCn2cc(nn2)COCC2CCCN12 (stereo partly drawn),2,x,0,3,2
O=C(CCc1nnc(Cc2c[nH]c3ccccc23)o1)NC1CCCC1,6,-5,0,6,2
OC[C@@H]1[C@@H](c2ccc(-c3ccccc3F)cc2)[C@@H]2CN(Cc3ccncc3)CCCCN12,22*,6[16.7 µM],0,-1,3
CCCNC(=O)N(C)C[C@H]1Oc2ncc(C3=CCCC3)cc2C(=O)N([C@H](C)CO)C[C@@H]1C,8,5[16.7 µM],134*,-3,1
CCS(=O)(=O)N1CC(=O)N2[C@@H](CO)[C@H](c3ccc(-c4ccccc4C)cc3)[C@@H]2C1,x,x,x,x,-2
OC[C@@H]1[C@@H](c2ccc(-c3ccccc3)cc2)[C@H]2CN(CCC(F)(F)F)CCCCN12,20*,1[16.7 µM],0,4,5
CC(=O)N(C)C[C@@H]1Oc2ncc(-c3cccnc3)cc2C(=O)N([C@@H](C)CO)C[C@H]1C,11,-5[16.7 µM],0,-1,2
COc1ccccc1C#Cc1ccc2c(c1)[C@H]1[C@H](CCN1C(=O)c1ccc(F)cc1)[C@@H](CO)N2,54*,x,0,x,2
COc1ccc(CCN2CC(C(=O)N(C)CCn3nc(C)cc3C)CCC2=O)cc1 (stereo not drawn),0,7,x,1,8
CC(C)NC(=O)N[C@H]1CC[C@H](CCNS(=O)(=O)c2ccc(F)cc2)O[C@@H]1CO,-2,x,0,1,3
Cc1ccc(S(=O)(=O)Nc2ccc3c(c2)C(=O)N([C@H](C)CO)C[C@@H](C)[C@@H](CN(C)Cc2ccccc2)O3)cc1,6,-5[16.7 µM],0,-2,-3
C[C@H]1CN(C)C(=O)c2cc(N)ccc2O[C@H]1CN(C)C(=O)OC(C)(C)C,x,x,x,x,0
COc1ccsc1C(=O)Nc1ccc(F)cc1F,3,x,x,x,2
CO[C@@H]1CN(C)C(=O)c2ccc(NS(C)(=O)=O)cc2OC[C@H](C)N(Cc2cccnc2)C[C@@H]1C,26*,-3[16.7 µM],0,-6,1
Cc1ccc(S(=O)(=O)N2[C@@H](c3cccc(Cl)c3)C(C(=O)O)=CC[C@H]2c2cccc(Cl)c2)cc1,10,x,0,-5,-39
O=C(C1CCCC1)N1CC[C@H]2[C@H](CO)Nc3ccc(C4=CCCCC4)cc3[C@H]21,5,x,0,x,-29
CCCCCCc1ccc(N2C[C@H](CCCCC)[C@@H](CC(=O)NCc3ccc(OC)cc3)C2=O)cc1,95*,-1,x,-1,13
COc1ccc2c3c(n(C)c2c1)[C@@H](CO)N(C)CC31CCN(CC2CC2)CC1,48*,x,0,x,4
